Tests used:
Format in all cases: functional, Leukemia cell
[1] = Induction of erythroid differentiation in DBA/2J mouse Friend erythroleukemia cells assessed as concentration required for maximum proportion of benzidine positive cells after 6 days
In short: (§1)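 Log-phase Friend leukemia cells seeded at 10⁵ cells/mL in DMEM + 10% fetal calf serum, 37 °C, 10% CO₂. Compound added at seeding over a range of concentrations with twofold steps, in two separate experiments. Water-insoluble agents were dissolved in 50% ethanol or acetone. Me₂SO (210 mM) was the positive control. Benzidine-positive cells were scored on day 6 with benzidine peroxide stain.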

[2] = Induction of erythroid differentiation in DBA/2J mouse Friend erythroleukemia cells assessed as cell growth after 3 days relative to control; parameters: concentration or dose not given beside the values
In short: (§2)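 Cells were seeded at 10⁵ cells/mL with compound added at seeding, in two separate experiments using twofold concentration steps. Incubation was at 37 °C. Cell number was counted with a Coulter counter on day 3, and cell counts were also taken on day 6. Growth is expressed as a percentage of untreated control cultures.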

[3] = Induction of erythroid differentiation in DBA/2J mouse Friend erythroleukemia cells assessed as benzidine positive cells after 6 days relative to control; parameters: concentration or dose not given beside the values; in short: as §1
[4] = Induction of erythroid differentiation in DBA/2J mouse Friend erythroleukemia cells assessed as hemoglobin level per 10^7 cells after 3 to 6 days relative to control
In short: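 On day 6, cultures that contained benzidine-positive cells were centrifuged at 350g for 10 min. Cells were washed twice in phosphate-buffered 0.9% NaCl, pH 7.4, then sonicated. Total hemoglobin was measured from absorbance at 515 nm after the lysate was incubated with benzidine, and expressed per 10⁷ cells. Cells had been seeded at 10⁵ cells/mL with compound added at seeding, 37 °C.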

[5] = Induction of erythroid differentiation in DBA/2J mouse Friend erythroleukemia cells assessed as cell growth after 6 days relative to control; parameters: concentration or dose not given beside the values; in short: as §2

SMILES | Activity [1] [mM] | Activity [2] [%] | Activity [3] [%] | Activity [4] [µg] | Activity [5] [%]
CC(=O)Nc1cccnc1 | 8 | 58 | 43 | 14.4 | 95
CC(=O)Nc1ccccn1 | 2 | 65 | 72 | 30.6 | 95
Cn1ccccc1=O | 2 | 23 | 74 |  | 95
CC(=O)Nc1cccc(NC(C)=O)n1 | 4 | 80 | 28 | 8.6 | 95
[O-][n+]1ccc(-c2ccccc2)cc1 | 0.4 | 26 | <1 | <0.5 | 95
CC(=O)NCc1ccccn1 | 15 | 36 | 68 | 30 | 95
CC(=O)NCCc1ccccn1 | 10 | 33 | 60 | 28 | 95
CC(=O)Nc1cc(-c2ccccc2)ccn1 | 0.04 | 21 | 8 |  | 95
CC(=O)Nc1cccc[n+]1[O-] | 10 | 74 | 43 | 22.6 | 95
CC(=O)Nc1ccc[n+]([O-])c1 | 10 | 74 | 35 | 15.6 | 95
CC(=O)Nc1cc(-c2ccccc2)cc[n+]1[O-] | 1 | 17 | 17 | 12.2 | 95
CC(=O)Nc1cccc(=O)n1C | 16 | 55 | 73 | 22.2 | 95
CC(=O)Nc1ccc(=O)n(C)c1 | 2 | 91 | 67 | 33.8 | 95
CC(=O)Nc1ccc(=O)[nH]c1 | 1 | 26 | 16 |  | 95
CC(=O)Nc1cccc(=O)[nH]1 | 2 | 22 | 4 |  | 95
Oc1ccccn1 | 8.6 | 11 | 26 |  | 95
C[S+](C)[O-] [DIMETHYL SULFOXIDE] | 210 | 60 | 80 | 31.2 | 

Reference: ChEMBL document CHEMBL3244117, “Pyridine derivatives as potent inducers of erythroid differentiation in Friend leukemia cells” (1978)
